Experiment [1] addresses T1, Sodium channel protein type 2 subunit alpha (Rattus norvegicus, UniProt P04775). Put plainly: (§1) In vitro inhibition of [14C]- guanidinium influx in Chinese hamster ovary (CHO) cells expressing rat brain sodium channel type IIA (CNaIIA-1). The class given is cell-based.
The target in experiment [2] is T1, Sodium channel protein type 2 subunit alpha. Described as §1. The class given is functional, cell-based.
A short description of experiment [3]: In vitro inhibition of Calcium flux into brain synaptosomes. The format is functional, subcellular, Rattus norvegicus. A digest of the protocol: (§2)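 45Ca2+ influx into brain synaptosomes depolarized by elevated K+, adapted from Nachsen and Blaustein. The rapid uptake component is measured, attributed to presynaptic neuronal (likely P-type) Ca2+ channels. Means of at least three determinations ± SEM unless otherwise indicated.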
Background: A change in cytosolic calcium serves as a functional read-out for many receptors and channels.

Another experiment has as its target Glutamate NMDA receptor. Put plainly: Displacement of [3H]-MK-801 binding to N-methyl-D-aspartate glutamate receptor of rat brain membranes. The format is cell membranes, Membrane. A digest of the protocol:
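Rat brain membrane suspension; inhibition of [3H]MK-801 binding at the NMDA receptor ion-channel site. IC50 taken from displacement curves, Ki reported. Means of at least three separate determinations ± SEM.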
(In general: Displacement assays read how much labelled ligand stays bound in the presence of the test substance.)

For experiment [4], the system named is Mus musculus. Put plainly: Percent inhibition of convulsions in audiogenic DBA/2 mice at dose 20 mg/kg. The format is functional. A digest of the protocol:
(§3)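 Audiogenic DBA/2 mice of either sex, 6.5–12 g, 20–23 days old. Drug or vehicle (0.3 M mannitol, 10 mL/kg) given ip 30 min before a 12 kHz, 120 dB pure tone for 45 s or until respiratory arrest. % inhibition = (MRS control − MRS treatment)/MRS control × 100.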

Experiment [5] deals with Mus musculus. Kind of experiment: Percent inhibition of convulsions in audiogenic DBA/2 mice at dose 10 mg/kg. The class given is functional. A digest of the protocol:
as §3

A short description of experiment [6]: In vitro inhibition of Calcium flux into brain synaptosomes (Values are means of at least three separate determinations). The class given is functional, subcellular, Rattus norvegicus. In a few lines: as §2
Experiment [7] deals with Mus musculus. Put plainly: Percent inhibition of convulsions in audiogenic DBA/2 mice at dose 2 mg/kg. The class given is functional. A digest of the protocol:
as §3

Experiment [8] concerns Mus musculus. Kind of experiment: Percent inhibition of convulsions in audiogenic DBA/2 mice at dose 4 mg/kg. The format is functional. In a few lines:
as §3

The results in this text go back to ChEMBL document CHEMBL1131053, “Design, synthesis, and pharmacological evaluation of conformationally constrained analogues of N,N'-diaryl- and N-aryl-N-aralkylguanidines as potent inhibitors of neuronal Na+ channels” (J Med Chem, 1998).

The structures appear in SMILES notation.

The term IC50 denotes the concentration that gives 50% inhibition. What is called Ki is a measure of affinity in units of concentration, obtained from inhibition or displacement. Read a low Ki as higher affinity. For orientation: inhibition in vivo means the relative decrease from the control value, in per cent. A higher inhibition in vivo goes with strong suppression.

T1 sequence (P04775 whole entry): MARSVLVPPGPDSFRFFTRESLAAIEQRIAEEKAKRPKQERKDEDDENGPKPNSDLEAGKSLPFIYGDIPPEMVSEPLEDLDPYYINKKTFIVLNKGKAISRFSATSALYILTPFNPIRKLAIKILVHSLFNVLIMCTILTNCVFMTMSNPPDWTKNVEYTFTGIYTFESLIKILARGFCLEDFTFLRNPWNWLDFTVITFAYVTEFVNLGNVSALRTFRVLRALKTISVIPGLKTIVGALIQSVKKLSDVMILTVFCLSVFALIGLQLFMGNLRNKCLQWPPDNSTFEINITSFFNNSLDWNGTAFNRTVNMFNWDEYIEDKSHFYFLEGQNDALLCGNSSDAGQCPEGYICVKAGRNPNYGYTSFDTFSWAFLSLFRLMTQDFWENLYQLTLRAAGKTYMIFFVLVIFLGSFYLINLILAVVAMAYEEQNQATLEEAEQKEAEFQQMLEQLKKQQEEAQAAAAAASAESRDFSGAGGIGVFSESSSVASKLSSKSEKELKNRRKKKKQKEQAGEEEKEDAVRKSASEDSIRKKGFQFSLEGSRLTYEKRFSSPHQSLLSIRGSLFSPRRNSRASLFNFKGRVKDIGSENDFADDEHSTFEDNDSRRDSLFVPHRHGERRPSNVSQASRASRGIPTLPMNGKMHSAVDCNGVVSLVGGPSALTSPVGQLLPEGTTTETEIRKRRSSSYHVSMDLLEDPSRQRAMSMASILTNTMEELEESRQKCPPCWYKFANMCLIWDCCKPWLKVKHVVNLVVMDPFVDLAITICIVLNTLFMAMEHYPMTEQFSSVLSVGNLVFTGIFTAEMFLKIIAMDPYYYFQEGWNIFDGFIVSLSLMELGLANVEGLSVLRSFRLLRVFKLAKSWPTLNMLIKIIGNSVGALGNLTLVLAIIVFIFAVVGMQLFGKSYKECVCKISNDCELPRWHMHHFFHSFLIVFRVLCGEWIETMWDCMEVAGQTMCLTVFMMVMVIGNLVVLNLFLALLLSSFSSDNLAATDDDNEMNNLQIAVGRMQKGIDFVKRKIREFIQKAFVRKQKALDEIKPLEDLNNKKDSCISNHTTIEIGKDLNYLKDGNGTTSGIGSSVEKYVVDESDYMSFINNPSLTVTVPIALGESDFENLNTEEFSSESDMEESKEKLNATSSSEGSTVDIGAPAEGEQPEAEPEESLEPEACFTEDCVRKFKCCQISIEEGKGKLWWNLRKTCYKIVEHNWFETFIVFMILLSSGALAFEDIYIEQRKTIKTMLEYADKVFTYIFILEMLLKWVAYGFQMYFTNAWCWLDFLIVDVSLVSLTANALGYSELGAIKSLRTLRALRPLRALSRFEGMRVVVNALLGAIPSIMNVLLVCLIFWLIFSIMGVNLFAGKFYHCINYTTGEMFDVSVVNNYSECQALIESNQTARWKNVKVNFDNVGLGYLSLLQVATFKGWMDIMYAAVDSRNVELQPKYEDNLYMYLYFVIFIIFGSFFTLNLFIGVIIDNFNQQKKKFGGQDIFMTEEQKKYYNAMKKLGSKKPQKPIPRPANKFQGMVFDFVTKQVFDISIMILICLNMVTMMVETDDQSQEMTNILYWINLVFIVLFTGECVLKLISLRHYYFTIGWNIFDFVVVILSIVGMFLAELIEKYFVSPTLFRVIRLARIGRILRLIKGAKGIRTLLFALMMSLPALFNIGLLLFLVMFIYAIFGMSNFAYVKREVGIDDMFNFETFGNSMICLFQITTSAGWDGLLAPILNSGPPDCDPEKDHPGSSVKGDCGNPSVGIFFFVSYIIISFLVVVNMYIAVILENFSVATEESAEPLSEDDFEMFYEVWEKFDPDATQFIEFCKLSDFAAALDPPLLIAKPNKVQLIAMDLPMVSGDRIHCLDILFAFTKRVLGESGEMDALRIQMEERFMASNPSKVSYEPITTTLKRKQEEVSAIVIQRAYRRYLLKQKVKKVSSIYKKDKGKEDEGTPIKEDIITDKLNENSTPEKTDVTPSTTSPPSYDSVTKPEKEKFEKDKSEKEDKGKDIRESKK

`c1ccc(NC2=NCCN2c2ccccc2)cc1`: in experiment [1], the IC50 was > 25 µM.
On to `N=C(Nc1ccccc1)Nc1ccccc1`, for which the half-inhibitory concentration (IC50) in [2] was > 14 µM.
In experiment [1], `N=C(N)N(Cc1ccccc1)c1ccccc1` registered an IC50 of 53 µM.
On to `CCC(C)c1ccc(N2C(N)=NCC2c2ccc(C(C)C)cc2)cc1` (configuration not stated), for which the IC50 came out at 3.5 µM in [3] and 1.8 µM in experiment [1]. The same compound came in with a Ki at Glutamate NMDA receptor of 4.41 µM. Besides, the inhibition in vivo at 20 mg/kg with Mus musculus [4] stood at 2%.
`N=C1N(c2ccccc2)CCN1c1ccccc1` showed an IC50 in [1] of 14.7 µM.
For `N=C1N(c2ccccc2)CCCN1c1ccccc1`, in experiment [1], the IC50 is > 25 µM.
In the case of `Nc1nnc(-c2cccc(Cl)c2Cl)c(N)n1` [LAMOTRIGINE], in the experiment on Mus musculus [5], the inhibition in vivo at 10 mg/kg was 71%.
Turning to `N/C1=N/c2ccc(cc2)OCCCCCOc2ccc(cc2)N1`, half-maximal inhibition in experiment [1] (IC50) required 2.9 µM.
`CC(C)c1ccc2c(c1)CCC(c1ccc(C(C)(C)C)cc1)N2C(=N)N` (configuration not stated): the values for the IC50 in experiment [6] and in experiment [2] were 0.9 µM and 0.46 µM, respectively. This compound gave a Ki at Glutamate NMDA receptor of 3.84 µM. 10 mg/kg produced 22% inhibition in vivo in the experiment on Mus musculus [5]. Moreover, in the experiment on Mus musculus [4], the inhibition in vivo at 20 mg/kg was 80%.
`CCC(C)c1ccc(N(C)C(=N)N(C)c2ccc(C(C)CC)cc2)cc1` (configuration not stated): the IC50 in experiment [6] worked out at 2.5 µM; in experiment [2] it was 1 µM. In addition, on Glutamate NMDA receptor, the Ki is 3.34 µM. Moreover, the inhibition in vivo at 20 mg/kg in the experiment on Mus musculus [4] was 43%.
On to `CCC(C)c1ccc(NC(=N)Nc2ccc(C(C)CC)cc2)cc1` (configuration not stated), for which the Ki at Glutamate NMDA receptor was found to be 4.33 µM. Further, 20 mg/kg produced 69% inhibition in vivo in the experiment with Mus musculus [4].
Regarding `CN(c1nc2ccccc2s1)C1CCN(C[C@H](O)COc2ccc(F)c(F)c2)CC1` [LUBELUZOLE], the IC50 in experiment [1] worked out at 0.26 µM. In addition, in the experiment with Mus musculus [4], 20 mg/kg produced 66% inhibition in vivo.
With `CCC(C)c1ccc(N2CCCN(c3ccc(C(C)CC)cc3)C2=N)cc1` (configuration not stated), the IC50 in experiment [6] turned out to be 0.39 µM; in experiment [2], 0.06 µM. Moreover, testing at 2 mg/kg in the experiment on Mus musculus [7] gave an inhibition in vivo of 41%. On Glutamate NMDA receptor, this compound registered a Ki of 35.1 µM. For the same compound, the inhibition in vivo at 10 mg/kg with Mus musculus [5] is 84%. The same compound displayed an inhibition in vivo at 4 mg/kg in the experiment on Mus musculus [8] of 75%.
As to `CCC(C)c1ccc(N(Cc2ccc(C(C)(C)C)cc2)C(=N)N)cc1` (configuration not stated), the results for the IC50 in experiment [3] and in experiment [1] were 2.4 µM and 0.62 µM, respectively. At Glutamate NMDA receptor, this compound had a Ki of 3.69 µM. The compound further came in with an inhibition in vivo at 10 mg/kg in the experiment with Mus musculus [5] of 44%. Besides, the inhibition in vivo at 20 mg/kg in the experiment with Mus musculus [4] was determined as 81%.
For the compound `NC1=NCC(c2ccccc2)N1c1ccccc1` (configuration not stated), the IC50 in [1] was > 24 µM.
Consider `COc1ccc(/N=C(\N)Nc2ccc3c4c(cccc24)CC3)c2ccccc12`, for which the values for the IC50 in experiment [6] and in experiment [2] were 2.7 µM and 1.64 µM, respectively. The same compound yielded a Ki on Glutamate NMDA receptor of 2.49 µM. The same compound showed an inhibition in vivo at 20 mg/kg with Mus musculus [4] of 21%.
The compound `CCC(C)c1ccc(N2CCN(c3ccc(C(C)CC)cc3)C2=N)cc1` (configuration not stated) displayed an IC50 in experiment [2] of 0.06 µM. Also, the Ki on Glutamate NMDA receptor is 13.5 µM. Moreover, the inhibition in vivo at 20 mg/kg in the experiment on Mus musculus [4] was found to be 58%.
In experiment [1], `CCOc1ccc(NC(=N)Nc2ccc(OCC)cc2)cc1` had an IC50 of 3.28 µM.
In turn, `N=C(N)N1Cc2ccccc2CCc2ccccc21` returned an IC50 in [1] of 38 µM.
In experiment [1], `N=C(N)N1c2ccccc2CCC1c1ccccc1` (configuration not stated) gave an IC50 of 17.5 µM.
The same measure, in the same setting: next, `NC1=Nc2ccccc2CN1c1ccccc1`: 9.95 µM.
